# Laboratory results as given in BindingDB's records for doi:10.1021/jm00089a014 (Genentech, 1992).
# *1 amine or outer side, *2 acyl side, *3 side chain or, on linkers, in order; H or OH if unused. Where a SMILES comes first, the peptide text is derived from it. Bridges are numbered along the chain shown (N, C = ends). [ ]: non-standard residue; d: D form. Cys(O)(CH2CO) = O=C([C@H](C[S+]([O-])CC(=O)[*:3])N[*:1])[*:2]
# Biological target: Integrin alpha-IIb/beta-3 (Homo sapiens, UniProt P08514+P05106)
# Sequence (P05106 27-788 limits assumed): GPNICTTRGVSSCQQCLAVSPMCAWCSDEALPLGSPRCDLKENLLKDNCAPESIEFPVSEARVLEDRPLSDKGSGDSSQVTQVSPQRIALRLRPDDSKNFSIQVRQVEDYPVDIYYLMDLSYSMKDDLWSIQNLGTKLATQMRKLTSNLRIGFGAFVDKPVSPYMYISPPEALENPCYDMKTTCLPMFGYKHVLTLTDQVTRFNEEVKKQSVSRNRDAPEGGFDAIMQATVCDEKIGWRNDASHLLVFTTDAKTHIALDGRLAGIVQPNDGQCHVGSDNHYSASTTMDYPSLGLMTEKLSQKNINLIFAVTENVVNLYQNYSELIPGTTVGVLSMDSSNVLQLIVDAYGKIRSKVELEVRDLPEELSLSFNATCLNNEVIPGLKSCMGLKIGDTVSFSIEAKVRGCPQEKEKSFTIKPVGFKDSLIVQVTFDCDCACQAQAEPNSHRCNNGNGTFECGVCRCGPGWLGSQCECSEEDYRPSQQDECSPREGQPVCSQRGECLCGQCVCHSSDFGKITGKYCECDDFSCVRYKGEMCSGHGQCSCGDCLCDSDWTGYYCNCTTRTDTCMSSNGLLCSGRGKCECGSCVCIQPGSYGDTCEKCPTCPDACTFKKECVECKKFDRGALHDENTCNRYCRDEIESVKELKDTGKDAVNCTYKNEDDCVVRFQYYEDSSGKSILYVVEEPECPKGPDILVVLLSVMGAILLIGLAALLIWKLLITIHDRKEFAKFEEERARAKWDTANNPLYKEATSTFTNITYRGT
# Sequence (P08514 32-887 limits assumed): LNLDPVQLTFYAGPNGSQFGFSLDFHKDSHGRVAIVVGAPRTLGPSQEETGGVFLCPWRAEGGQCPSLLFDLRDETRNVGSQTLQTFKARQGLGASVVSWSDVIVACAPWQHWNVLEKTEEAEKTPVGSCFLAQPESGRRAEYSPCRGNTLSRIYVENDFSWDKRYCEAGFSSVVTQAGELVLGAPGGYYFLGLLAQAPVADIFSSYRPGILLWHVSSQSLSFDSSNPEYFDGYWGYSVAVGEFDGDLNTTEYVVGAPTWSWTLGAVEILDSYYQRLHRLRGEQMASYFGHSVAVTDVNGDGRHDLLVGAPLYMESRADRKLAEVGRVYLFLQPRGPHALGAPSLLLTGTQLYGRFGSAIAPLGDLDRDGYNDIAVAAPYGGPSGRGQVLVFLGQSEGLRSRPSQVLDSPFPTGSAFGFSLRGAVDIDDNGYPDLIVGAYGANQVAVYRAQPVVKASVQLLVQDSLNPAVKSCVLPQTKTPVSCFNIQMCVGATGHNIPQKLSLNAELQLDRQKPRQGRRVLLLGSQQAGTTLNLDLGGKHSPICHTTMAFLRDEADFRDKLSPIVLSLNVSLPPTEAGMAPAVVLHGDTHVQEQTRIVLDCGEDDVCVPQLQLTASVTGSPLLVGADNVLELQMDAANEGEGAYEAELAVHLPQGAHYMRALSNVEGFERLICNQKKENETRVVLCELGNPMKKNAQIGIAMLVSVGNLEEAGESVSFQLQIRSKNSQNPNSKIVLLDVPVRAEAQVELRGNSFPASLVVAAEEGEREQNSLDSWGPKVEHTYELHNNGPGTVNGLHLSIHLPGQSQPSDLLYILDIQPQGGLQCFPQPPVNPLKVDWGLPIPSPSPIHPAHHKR
# Sequence (P08514 891-1039 limits assumed): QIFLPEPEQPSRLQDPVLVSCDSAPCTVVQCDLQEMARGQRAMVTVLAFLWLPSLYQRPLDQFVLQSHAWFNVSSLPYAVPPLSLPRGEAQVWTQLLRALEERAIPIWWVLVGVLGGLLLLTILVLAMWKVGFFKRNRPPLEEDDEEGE
# Assay: Inhibition of ADP-induced platelet aggregation in human platelet-rich plasma
# In short: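 Human blood drawn into 3.8% sodium citrate (9:1); PRP from 180g spin, 12 min, 22 °C; count adjusted to 3 × 10^8/mL with PPP. PRP preincubated with test sample 5 min at 37 °C in aggregometer, then ADP 17.2 µM final. Inhibition from transmittance change at 5 min versus no-sample maximum; 12-14 concentrations over ~200-fold range; IC50 by four-parameter fit; n ≥ 3.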
row,Structure (SMILES),IC50 [nM]
1,N=C(N)NCCC[C@@H]1NC(=O)CCNC(=O)CSC[C@@H](C(=O)O)NC(=O)[C@H](CC(=O)O)NC(=O)CNC1=O,34300
2,CC[C@@H](C)[C@H]1NC(=O)CSC[C@@H](C(=O)O)NC(=O)[C@H](CC(=O)O)NC(=O)CNC(=O)[C@H](CCCN=C(N)N)NC1=O,6080
3,CC(C)C[C@H](NC(=O)[C@H](CC(=O)O)NC(=O)CNC(=O)[C@H](CCCNC(=N)N)NC(=O)CN)C(=O)O (H-GRGDL-OH),170000
4,NC(N)=NCCC[C@H](N)C(=O)NCC(=O)N[C@@H](CC(=O)O)C(=O)N[C@@H](Cc1ccccc1)C(=O)O (H-RGDF-OH),43000
5,N=C(N)NCCC[C@@H]1NC(=O)[C@H](Cc2ccc(O)cc2)NC(=O)C[S+]([O-])C[C@@H](C(N)=O)NC(=O)[C@H](CC(=O)O)NC(=O)CNC1=O (stereo not given in full) (YRGD[Cys(O)(CH2CO)]-NH2; lactam N-5),200
6,N=C(N)NCCC[C@@H]1NC(=O)CNC(=O)C(c2ccc3ccccc3c2)SC[C@@H](C(=O)O)NC(=O)[C@H](CC(=O)O)NC(=O)CNC1=O (stereo not given in full),4000
7,N=C(N)NCCC[C@@H]1NC(=O)[C@@H](Cc2ccc(O)cc2)NC(=O)CS(=O)(=O)C[C@@H](C(=O)O)NC(=O)[C@H](CC(=O)O)NC(=O)CNC1=O,210
8,N=C(N)NCCC[C@@H]1NC(=O)[C@@H](Cc2c[nH]c3ccccc23)NC(=O)CSC[C@@H](C(=O)O)NC(=O)[C@H](CC(=O)O)NC(=O)CNC1=O,4780
9,CSCC[C@@H]1NC(=O)CSC[C@@H](C(=O)O)NC(=O)[C@H](CC(=O)O)NC(=O)CNC(=O)[C@H](CCCNC(=N)N)NC1=O,1060
10,N=C(N)NCCC[C@@H]1NC(=O)c2cccc(c2)CSC[C@@H](C(=O)O)NC(=O)[C@H](CC(=O)O)NC(=O)CNC1=O,30800
11,CC(C)[C@@H]1NC(=O)CSC[C@@H](C(=O)O)NC(=O)[C@H](CC(=O)O)NC(=O)CNC(=O)[C@H](CCCNC(=N)N)NC1=O,80
12,N=C(N)NCCC[C@@H]1NC(=O)CNC(=O)CSC[C@@H](C(N)=O)NC(=O)[C@H](CC(=O)O)NC(=O)CNC1=O ({CH2CO}-GRGDC-NH2; thioether N-5),150000
13,N=C(N)NCCC[C@@H]1NC(=O)[C@H](CCCCN)NC(=O)CSC[C@@H](C(=O)O)NC(=O)[C@H](CC(=O)O)NC(=O)CNC1=O,600
14,N=C(N)NCCC[C@@H]1NC(=O)[C@H](CC(N)=O)NC(=O)C[S+]([O-])C[C@@H](C(=O)O)NC(=O)[C@H](CC(=O)O)NC(=O)CNC1=O (stereo not given in full),460
15,N=C(N)NCCC[C@@H]1NC(=O)[C@H](CCCN)NC(=O)CSC[C@@H](C(=O)O)NC(=O)[C@H](CC(=O)O)NC(=O)CNC1=O,250
16,C[C@@H](O)[C@@H]1NC(=O)CSC[C@@H](C(=O)O)NC(=O)[C@H](CC(=O)O)NC(=O)CNC(=O)[C@H](CCCN=C(N)N)NC1=O,240
17,C[C@@H]1NC(=O)C[S+]([O-])C[C@@H](C(=O)O)NC(=O)[C@H](CC(=O)O)NC(=O)CNC(=O)[C@H](CCCNC(=N)N)NC1=O (stereo not given in full),610
18,N=C(N)NCCC[C@@H]1NC(=O)[C@H](Cc2cnc[nH]2)NC(=O)CSC[C@@H](C(=O)O)NC(=O)[C@H](CC(=O)O)NC(=O)CNC1=O,540
19,CC(=O)NCC(=O)N[C@@H](CCCNC(=N)N)C(=O)NCC(=O)N[C@@H](CC(=O)O)C(=O)N[C@H](C(N)=O)C(C)C (Ac-GRGDV-NH2),> 500000
20,N=C(N)NCCC[C@@H]1NC(=O)[C@H](Cc2ccc(O)cc2)NC(=O)C[S+]([O-])C[C@@H](C(=O)O)NC(=O)[C@H](CC(=O)O)NC(=O)CNC1=O (stereo not given in full),450
21,N=C(N)NCCC[C@@H]1NC(=O)[C@H](Cc2ccc(O)cc2)NC(=O)CSC[C@@H](C(=O)O)NC(=O)[C@H](CC(=O)O)NC(=O)CNC1=O ({CH2CO}-YRGDC-OH; thioether N-5),150
22,N=C(N)NCCC[C@@H]1NC(=O)CNC(=O)C(c2ccccc2C(F)(F)F)SC[C@@H](C(=O)O)NC(=O)[C@H](CC(=O)O)NC(=O)CNC1=O (stereo not given in full),150
23,CC(C)[C@@H]1NC(=O)C[S+]([O-])C[C@@H](C(=O)O)NC(=O)[C@H](CC(=O)O)NC(=O)CNC(=O)[C@H](CCCNC(=N)N)NC1=O (stereo not given in full) (VRGD[Cys(O)(CH2CO)]-OH; lactam N-5),210
24,CC[C@H](C)[C@@H]1NC(=O)CSC[C@@H](C(=O)O)NC(=O)[C@H](CC(=O)O)NC(=O)CNC(=O)[C@H](CCCN=C(N)N)NC1=O,270
25,N=C(N)NCCC[C@@H]1NC(=O)[C@@H](Cc2ccc(O)cc2)NC(=O)C[S+]([O-])C[C@@H](C(=O)O)NC(=O)[C@H](CC(=O)O)NC(=O)CNC1=O (stereo not given in full),120
26,N=C(N)NCCC[C@@H]1NC(=O)CNC(=O)C[S+]([O-])C[C@@H](C(=O)O)NC(=O)[C@H](CC(=O)O)NC(=O)CNC1=O (stereo not given in full),370
27,N=C(N)NCCC[C@H](NC(=O)CN)C(=O)NCC(=O)N[C@@H](CC(=O)O)C(=O)N[C@@H](Cc1ccc(O)cc1)C(=O)O (H-GRGDY-OH),170000
28,C[C@H](O)[C@H]1NC(=O)CSC[C@@H](C(=O)O)NC(=O)[C@H](CC(=O)O)NC(=O)CNC(=O)[C@H](CCCN=C(N)N)NC1=O,2920

row,Structure (SMILES),IC50 [nM]
1,CC(C)[C@H]1NC(=O)CSC[C@@H](C(=O)O)NC(=O)[C@H](CC(=O)O)NC(=O)CNC(=O)[C@H](CCCNC(=N)N)NC1=O,8740
2,N=C(N)NCCC[C@@H]1NC(=O)[C@H](CO)NC(=O)C[S+]([O-])C[C@@H](C(=O)O)NC(=O)[C@H](CC(=O)O)NC(=O)CNC1=O (stereo not given in full) (SRGD[Cys(O)(CH2CO)]-OH; lactam N-5),490
3,C[C@@H]1NC(=O)CSC[C@@H](C(=O)O)NC(=O)[C@H](CC(=O)O)NC(=O)CNC(=O)[C@H](CCCNC(=N)N)NC1=O ({CH2CO}-ARGDC-OH; thioether N-5),590
4,N=C(N)NCCC[C@@H]1NC(=O)CNC(=O)C(c2cccc3ccccc23)SC[C@@H](C(=O)O)NC(=O)[C@H](CC(=O)O)NC(=O)CNC1=O (stereo not given in full),780
5,N=C(N)NCCC[C@@H]1NC(=O)CNC(=O)CCSC[C@@H](C(=O)O)NC(=O)[C@H](CC(=O)O)NC(=O)CNC1=O,64300
6,N=C(N)NCCC[C@@H]1NC(=O)[C@H](CCC(=O)O)NC(=O)CSC[C@@H](C(=O)O)NC(=O)[C@H](CC(=O)O)NC(=O)CNC1=O,4600
7,N=C(N)NCCC[C@@H]1NC(=O)[C@H](Cc2c[nH]c3ccccc23)NC(=O)CSC[C@@H](C(=O)O)NC(=O)[C@H](CC(=O)O)NC(=O)CNC1=O,460
8,N=C(N)NCCC[C@@H]1NC(=O)[C@@H](Cc2cnc[nH]2)NC(=O)CSC[C@@H](C(=O)O)NC(=O)[C@H](CC(=O)O)NC(=O)CNC1=O,1080
9,N=C(N)NCCC[C@@H]1NC(=O)[C@@H](Cc2ccc(O)cc2)NC(=O)CSC[C@@H](C(=O)O)NC(=O)[C@H](CC(=O)O)NC(=O)CNC1=O ({CH2CO}-[dY]RGDC-OH; thioether N-5),3450
10,N=C(N)NCCC[C@@H]1NC(=O)[C@H](CO)NC(=O)CSC[C@@H](C(=O)O)NC(=O)[C@H](CC(=O)O)NC(=O)CNC1=O,480
11,N=C(N)NCCC[C@@H]1NC(=O)[C@H](CCCCN)NC(=O)C[S+]([O-])C[C@@H](C(=O)O)NC(=O)[C@H](CC(=O)O)NC(=O)CNC1=O (stereo not given in full) (KRGD[Cys(O)(CH2CO)]-OH; lactam N-5),2800
12,N=C(N)NCCC[C@@H]1NC(=O)[C@@H](Cc2ccccc2)NC(=O)C[S+]([O-])C[C@@H](C(=O)O)NC(=O)[C@H](CC(=O)O)NC(=O)CNC1=O (stereo not given in full),440
13,CC(=O)NCC(=O)N[C@@H](CCCNC(=N)N)C(=O)NCC(=O)N[C@@H](CC(=O)O)C(=O)N[C@H](C(=O)O)C(C)C (Ac-GRGDV-OH),77000
14,N=C(N)NCCC[C@@H]1NC(=O)[C@H](Cc2ccccc2)NC(=O)C[S+]([O-])C[C@@H](C(=O)O)NC(=O)[C@H](CC(=O)O)NC(=O)CNC1=O (stereo not given in full),2230
15,N=C(N)NCCC[C@@H]1NC(=O)CNC(=O)CSC[C@@H](C(=O)O)NC(=O)[C@H](CC(=O)O)NC(=O)CNC1=O ({CH2CO}-GRGDC-OH; thioether N-5),5000
16,N=C(N)NCCC[C@@H]1NC(=O)[C@@H]2CCCN2C(=O)CSC[C@@H](C(=O)O)NC(=O)[C@H](CC(=O)O)NC(=O)CNC1=O ({CH2CO}-PRGDC-OH; thioether N-5),430
17,N=C(N)NCCC[C@@H]1NC(=O)[C@@H](Cc2ccccc2)NC(=O)CSC[C@@H](C(=O)O)NC(=O)[C@H](CC(=O)O)NC(=O)CNC1=O,18500
18,N=C(N)NCCC[C@@H]1NC(=O)[C@H]2CCCN2C(=O)CSC[C@@H](C(=O)O)NC(=O)[C@H](CC(=O)O)NC(=O)CNC1=O ({CH2CO}-[dP]RGDC-OH; thioether N-5),1960
19,CC(C)C[C@@H]1NC(=O)CSC[C@@H](C(=O)O)NC(=O)[C@H](CC(=O)O)NC(=O)CNC(=O)[C@H](CCCNC(=N)N)NC1=O,200
20,CC(C)[C@H](NC(=O)[C@H](CC(=O)O)NC(=O)CNC(=O)[C@H](CCCNC(=N)N)NC(=O)CN)C(=O)O (H-GRGDV-OH),75000
21,CC(C)C[C@@H]1NC(=O)C[S+]([O-])C[C@@H](C(=O)O)NC(=O)[C@H](CC(=O)O)NC(=O)CNC(=O)[C@H](CCCNC(=N)N)NC1=O (stereo not given in full) (LRGD[Cys(O)(CH2CO)]-OH; lactam N-5),100
22,N=C(N)NCCC[C@@H]1NC(=O)[C@H](Cc2ccccc2)NC(=O)CSC[C@@H](C(=O)O)NC(=O)[C@H](CC(=O)O)NC(=O)CNC1=O,220
23,N=C(N)NCCC[C@@H]1NC(=O)[C@H](Cc2ccc(O)cc2)NC(=O)CSC[C@@H](C(N)=O)NC(=O)[C@H](CC(=O)O)NC(=O)CNC1=O ({CH2CO}-YRGDC-NH2; thioether N-5),700
24,N=C(N)NCCC[C@@H]1NC(=O)CNC(=O)C(c2ccc(C(F)(F)F)cc2)SC[C@@H](C(=O)O)NC(=O)[C@H](CC(=O)O)NC(=O)CNC1=O (stereo not given in full),900
25,CC(C)C[C@H](NC(=O)[C@H](CC(=O)O)NC(=O)CNC(=O)[C@@H](N)CCCNC(=N)N)C(=O)O (H-RGDL-OH),> 2000
26,N=C(N)NCCC[C@@H]1NC(=O)[C@H](CC(N)=O)NC(=O)CSC[C@@H](C(=O)O)NC(=O)[C@H](CC(=O)O)NC(=O)CNC1=O ({CH2CO}-NRGDC-OH; thioether N-5),310
27,C[C@@H](O)[C@@H]1NC(=O)C[S+]([O-])C[C@@H](C(=O)O)NC(=O)[C@H](CC(=O)O)NC(=O)CNC(=O)[C@H](CCCN=C(N)N)NC1=O (stereo not given in full),100
